Measurements collected from several papers.
Each line is one published result; the experiments were not run side by side.
MET: Hepatocyte growth factor receptor (MET, Homo sapiens, UniProt P08581)
MET Y1235D: Hepatocyte growth factor receptor (MET, Homo sapiens, UniProt P08581, Y1235D)
MET M1250T: Hepatocyte growth factor receptor (MET, Homo sapiens, UniProt P08581, M1250T)

Cc1nn(C)cc1-c1nc2c(N3CCN(Cc4ccc(Cl)cc4)CC3)c(Cl)cnc2[nH]1  remaining binding (MET; binding; competition with immobilised ligand; 1 µM): 83%
O=c1[nH]c2ccccc2n1C1CCN(Cc2ccc(-c3[nH]c4cc5ncnc5cc4nc3-c3ccccc3)cc2)CC1  remaining signal (MET; cell-free assay; 0.5 µM): 102%
N#CC1(c2ccccn2)CCN(Cc2cc(C(=O)O)c(=O)n3ccccc23)CC1  remaining binding (MET Y1235D; cell-free assay; competition with immobilised ligand; 1 µM): 99%
C#Cc1n[nH]c2c(-c3cn(C(C)c4ccccn4)c(=O)[nH]c3=O)cc(F)cc12 (stereo not shown)  inhibition (Hepatocyte growth factor receptor (MET, Homo sapiens, UniProt P08581, D1228H); enzyme activity; inhibitor; 1 µM): 100%
Cn1cc(-c2cc(F)cc(N3CCn4c(cc5c4CCCC5)C3=O)c2CO)cc(Nc2ccc(N3CCN(C4COC4)CC3)cn2)c1=O  inhibition (MET; enzyme activity; inhibitor; 0.1 µM): 15%
CC(C)(C)c1cc(C=C(C#N)C#N)cc(Br)c1O  remaining activity (MET; enzyme activity; inhibitor; 0.5 µM): 111%
Nc1ncc(-c2nc(N3CCOCC3)nc(N3CCOCC3)n2)c(C(F)F)n1  remaining binding (MET Y1235D; cell-free assay; competition with immobilised ligand; 10 µM): 92%
COc1ncccc1-c1cnn2ccc(N3CCN(C(=O)OC(C)C)CC3)nc12  remaining binding (MET; binding; competition with immobilised ligand; 1 µM): 88%
Cn1cncc1[C@](O)(COc1ccc(C#N)cc1-c1ccc(OC(F)(F)F)cc1)c1ccc(C#N)cc1  remaining binding (MET M1250T; cell-free assay; competition with immobilised ligand; 1 µM): 100%
Cn1cc(-c2cccc(N3CCc4c(sc5c4CC(C)(C)C5)C3=O)c2CO)cc(Nc2ccncn2)c1=O  inhibition (MET M1250T; enzyme activity; inhibitor; 1 µM): 5%
